{"data": "Measurements pooled from the literature", "target": "Serine/threonine-protein kinase SIK3 (SIK3, Homo sapiens, UniProt Q9Y2K2)", "note": "Compare with care: the assays were run in different laboratories."}
{"SMILES": "C[C@H]1CCN(c2nccc(-c3cnn4ncccc34)n2)C1", "read-out": "binding", "concentration": "1 µM", "remaining binding": "66%"}
{"SMILES": "Cc1cnc(Nc2ccc(C(=O)N3CCC(N4CCCC4)CC3)cc2)nc1-c1cc2ccccc2s1", "read-out": "binding", "method": "competition with immobilised ligand", "concentration": "1 µM", "remaining binding": "61%"}
{"SMILES": "FC(F)(F)Oc1cccc(-c2cnc3ccc(-c4ccncc4)nn23)c1", "read-out": "cell-free assay", "method": "competition with immobilised ligand", "concentration": "5 µM", "remaining binding": "66%"}
{"SMILES": "CCCCN(CCCC)C(=O)CN1C[C@H](c2cc(OC)c3c(c2)OCO3)[C@@H](C(=O)O)[C@@H]1CC(C)(C)CCC", "read-out": "cell-free assay", "method": "competition with immobilised ligand", "concentration": "1 µM", "remaining binding": "60.5%"}
{"SMILES": "COc1cnc(Nc2cccc(S(N)(=O)=O)c2)nc1N1CCN(c2ccccc2)CC1", "read-out": "binding", "method": "competition with immobilised ligand", "concentration": "1 µM", "remaining binding": "84%"}
{"SMILES": "CN(C)c1nccc(-c2cnn3ncccc23)n1", "read-out": "binding", "concentration": "1 µM", "remaining binding": "99%"}
{"SMILES": "O=C(Nc1c[nH]nc1C(=O)NC1CCNCC1)c1cc(F)cc(F)c1", "read-out": "binding", "method": "competition with immobilised ligand", "concentration": "1 µM", "remaining binding": "66%"}
{"SMILES": "F[C@@H]1CCN(c2nccc(-c3cnn4ncccc34)n2)C1", "read-out": "binding", "concentration": "1 µM", "remaining binding": "74%"}
{"SMILES": "CCC(=O)N[C@@H]1CC[C@H](C(=O)N(C)c2ccc(-c3nc4ccccc4o3)cc2)C1", "read-out": "cell-free assay", "method": "competition with immobilised ligand", "concentration": "1 µM", "remaining binding": "100%"}
{"SMILES": "COc1ccnn2ncc(-c3ccnc(N(C)C)n3)c12", "read-out": "binding", "concentration": "1 µM", "remaining binding": "78%"}
{"SMILES": "O=C(NCCCN1CCOCC1)c1ccc(Nc2ncc(Cl)c(-c3ccc(Cl)s3)n2)cc1", "read-out": "binding", "method": "competition with immobilised ligand", "concentration": "1 µM", "remaining binding": "97%"}
{"SMILES": "CN(C)CC#Cc1ccc(OCCCc2sc(N3CCc4cccc(C(=O)Nc5nc6ccccc6s5)c4C3)nc2C(=O)O)c(F)c1", "read-out": "cell-free assay", "method": "competition with immobilised ligand", "concentration": "1 µM", "remaining binding": "77%"}
{"SMILES": "N[C@@H]1CCN(c2nccc(-c3cnn4ncccc34)n2)C1", "read-out": "binding", "concentration": "1 µM", "remaining binding": "100%"}
{"SMILES": "NS(=O)(=O)c1cc(NC(=O)Cc2ccccc2)ccc1Oc1cccc(Cl)c1", "read-out": "cell-free assay", "method": "competition with immobilised ligand", "concentration": "1 µM", "remaining binding": "87%"}
{"SMILES": "O=C(c1ccc(Nc2ncc(Cl)c(-c3ccc(Cl)s3)n2)cc1)N1CCC(N2CCCC2)CC1", "read-out": "binding", "method": "competition with immobilised ligand", "concentration": "1 µM", "remaining binding": "84%"}
{"SMILES": "Cc1cc(C)c(-n2ccn3nc(-c4cccnc4)cc23)cc1NC(=O)c1cc(C#N)cc(S(F)(F)(F)(F)F)c1", "read-out": "cell-free assay", "method": "competition with immobilised ligand", "concentration": "0.1 µM", "remaining binding": "75.3%"}
{"SMILES": "c1cncc(-c2cccc(Nc3nccc(NC4CCCCC4)n3)c2)c1", "read-out": "binding", "method": "competition with immobilised ligand", "concentration": "10 µM", "remaining binding": "83%"}
{"SMILES": "CN(c1nccc(-c2cnn3ncccc23)n1)C1CC1", "read-out": "binding", "concentration": "1 µM", "remaining binding": "100%"}
{"SMILES": "CCN1CCN(Cc2ccc(C(=O)Nc3ccc(C)c(Oc4ccc5c(c4)CC(=O)N5)c3)cc2C(F)(F)F)CC1", "read-out": "binding", "method": "competition with immobilised ligand", "concentration": "1 µM", "remaining binding": "100%"}
{"SMILES": "O=C(NCCCC1CCCCC1)c1ccc(CNC(=O)c2cnn(-c3ccccc3)c2C(F)(F)F)cc1", "read-out": "cell-free assay", "method": "competition with immobilised ligand", "concentration": "0.1 µM", "remaining binding": "76%"}
